The source made the active and inactive calls.
Assays:
[1] = system: Canis familiaris; assay: Antiarrhythmic property ventricular effective refractory period(post drug) is compared to lidocaine(2) using doses(3 and 6 mg/kg); format: functional, Canis lupus familiaris, Heart
In short: (§1)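 Mongrel dogs (about 12–25 kg), 1–4 days after coronary occlusion infarction, under sodium pentobarbital (~30 mg/kg) with 12-lead ECG monitoring. Agents and lidocaine were given iv at 3 and 6 mg/kg. Programmed ventricular stimulation was applied at baseline, about 2–5 min after each dose, and at 30 min. SVT was defined as ≥250 beats/min lasting ≥30 s. Pre means drug-free; post means after dosing.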

[2] = system: Canis familiaris; assay: Tested for antiarrhythmic property by measuring ability to decrease heart rate(post drug) is compared to Lidocaine using doses(3 and 6 mg/kg); No effect; format: functional, organism-based; parameters: dose 6 mg/kg; conditions: Canis lupus familiaris; in short: as §1
[3] = system: Canis familiaris; assay: (§2) Antiarrhythmic property is compared to lidocaine(2) using doses(3 and 6 mg/kg). Time required for the ventricular myocardium to undergo depolarization and repolarization (drug free); No effect; format: functional, organism-based; parameters: dose 6 mg/kg; conditions: Canis lupus familiaris; in short: as §1
[4] = system: Canis familiaris; assay: Tested for antiarrhythmic property by measuring ability to decrease heart rate(drug free) is compared to Lidocaine using doses (3 and 6 mg/kg); No effect; format: functional, organism-based; parameters: dose 6 mg/kg; conditions: Canis lupus familiaris; in short: as §1
[5] = system: Canis familiaris; assay: Tested for antiarrhythmic property by measuring ability to decrease Mean blood pressure(post drug) is compared to Lidocaine using doses(3 and 6 mg/kg); format: functional, Canis lupus familiaris; in short: as §1
[6] = system: Canis familiaris; assay: (§3) Antiarrhythmic property A-V nodal conduction time(drug free) is compared to lidocaine(2) using doses(3 and 6 mg/kg); No effect; format: functional, organism-based; parameters: dose 6 mg/kg; conditions: Canis lupus familiaris; Heart; in short: as §1
[7] = system: Canis familiaris; assay: Antiarrhythmic property A-V nodal conduction time(post drug) is compared to lidocaine(2) using doses(3 and 6 mg/kg); No effect; format: functional, organism-based; parameters: dose 6 mg/kg; conditions: Canis lupus familiaris; Heart; in short: as §1
[8] = system: Canis familiaris; assay: Antiarrhythmic property His-Purkinje conduction time(post drug) is compared to lidocaine(2) using doses(3 and 6 mg/kg); No effect; format: functional, organism-based; parameters: dose 6 mg/kg; conditions: Canis lupus familiaris; His-Purkinje system; in short: as §1
[9] = system: Canis familiaris; assay: Antiarrhythmic property His-Purkinje conduction time(drug free) is compared to lidocaine(2) using doses(3 and 6 mg/kg); No effect; format: functional, organism-based; parameters: dose 6 mg/kg; conditions: Canis lupus familiaris; His-Purkinje system; in short: as §1
[10] = system: Canis familiaris; assay: Tested for antiarrhythmic property by measuring ability to decrease Mean blood pressure (drug free) is compared to Lidocaine using doses(3 and 6 mg/kg).; format: functional, Canis lupus familiaris; in short: as §1
[11] = system: Canis familiaris; assay: (§4) Antiarrhythmic property is compared to lidocaine(2) using doses(3 and 6 mg/kg). Time required for the ventricular myocardium to undergo depolarization and repolarization ((post drug); No effect; format: functional, organism-based; parameters: dose 6 mg/kg; conditions: Canis lupus familiaris; in short: as §1
[12] = system: Canis familiaris; assay: (§5) Antiarrhythmic property ventricular effective refractory period(drug free) is compared to lidocaine(2) using doses(3 and 6 mg/kg); format: functional, Canis lupus familiaris, Heart; in short: as §1
[13] = system: Canis familiaris; assay: Tested for antiarrhythmic property by measuring ability to decrease heart rate(drug free) is compared to Lidocaine using doses (3 and 6 mg/kg).; format: functional, Canis lupus familiaris; in short: as §1
[14] = system: Canis familiaris; assay: Antiarrhythmic property A-V nodal conduction time(drug free) is compared to lidocaine(2) using doses(3 and 6 mg/kg); format: functional, Canis lupus familiaris, Heart; in short: as §1
[15] = system: Canis familiaris; assay: Antiarrhythmic property A-V nodal conduction time(post drug) is compared to lidocaine(2) using doses(3 and 6 mg/kg); format: functional, Canis lupus familiaris, Heart; in short: as §1
[16] = system: Canis familiaris; assay: Antiarrhythmic property is compared to lidocaine(2) using doses(3 and 6 mg/kg). Time required for the ventricular myocardium to undergo depolarization and repolarization (drug free); format: functional, Canis lupus familiaris; in short: as §1
[17] = system: Canis familiaris; assay: Antiarrhythmic property is compared to lidocaine(2) using doses(3 and 6 mg/kg). Time required for the ventricular myocardium to undergo depolarization and repolarization ((post drug); format: functional, Canis lupus familiaris; in short: as §1
[18] = system: Canis familiaris; assay: Tested for antiarrhythmic property by measuring ability to decrease heart rate(post drug) is compared to Lidocaine using doses(3 and 6 mg/kg).; format: functional, Canis lupus familiaris; in short: as §1
[19] = system: Canis familiaris; assay: Antiarrhythmic property Nonsustained ventricular tachycardia is compared to lidocaine(2) using dose of (3 and 6 mg/kg); format: functional, Canis lupus familiaris, Heart; in short: as §1
[20] = system: Canis familiaris; assay: Tested for antiarrhythmic property by measuring ability to decrease heart rate (drug free) is compared to Lidocaine using doses (3 and 6 mg/kg).; format: functional, Canis lupus familiaris; in short: as §1
[21] = system: Canis familiaris; assay: (§6) Antiarrhythmic properties are compared to lidocaine(2) using doses(3 and 6 mg/kg). Time required for the ventricular myocardium to undergo depolarization and repolarization (drug free); No effect; format: functional, organism-based; parameters: dose 6 mg/kg; conditions: Canis lupus familiaris; in short: as §1
[22] = system: Canis familiaris; assay: Antiarrhythmic property A-V nodal conduction time(post drug) is compared to lidocaine(2) using dose (3 and 6 mg/kg); format: functional, Canis lupus familiaris, Heart; in short: as §1
[23] = system: Canis familiaris; assay: (§7) Antiarrhythmic properties are compared to lidocaine(2) using doses(3 and 6 mg/kg). Time required for the ventricular myocardium to undergo depolarization and repolarization ((post drug); No effect; format: functional, organism-based; parameters: dose 6 mg/kg; conditions: Canis lupus familiaris; in short: as §1
[24] = system: Canis familiaris; assay: Tested for antiarrhythmic property by measuring ability to decrease Mean blood pressure (post drug) is compared to Lidocaine using doses(3 and 6 mg/kg); format: functional, Canis lupus familiaris; in short: as §1
[25] = system: Canis familiaris; assay: Antiarrhythmic properties are compared to lidocaine(2) using doses(3 and 6 mg/kg) measures His-Purkinje conduction time(drug free); No effect; format: functional, organism-based; parameters: dose 6 mg/kg; conditions: Canis lupus familiaris; His-Purkinje system; in short: as §1
[26] = system: Canis familiaris; assay: Antiarrhythmic property His-Purkinje conduction time(drug free) is compared to lidocaine(2) using doses(3 and 6 mg/kg); format: functional, Canis lupus familiaris, His-Purkinje system; in short: as §1
[27] = system: Canis familiaris; assay: (§8) Antiarrhythmic property His-Purkinje conduction time(post drug) is compared to lidocaine(2) using doses(3 and 6 mg/kg); format: functional, Canis lupus familiaris, His-Purkinje system; in short: as §1
[28] = system: Canis familiaris; assay: Antiarrhythmic property ventricular effective refractory period(post drug) is compared to lidocaine(2) using doses(3 and 6 mg/kg); No effect; format: functional, organism-based; parameters: dose 6 mg/kg; conditions: Canis lupus familiaris; Heart
In short: (§9)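 Mongrel dogs (~12–25 kg), 1–4 days after coronary occlusion leaving a surviving epicardial rim, anesthetized with sodium pentobarbital (~30 mg/kg). 12-lead ECG monitored throughout. Agent given iv at 3 and 6 mg/kg. Parameters recorded before (drug free) and after dosing. Programmed electrical stimulation tested SVT inducibility (≥250 beats/min, ≥30 s) at baseline, ~2–5 min after each dose, and at 30 min.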

[29] = system: Canis familiaris; assay: as §4; format: functional, organism-based; parameters: dose 6 mg/kg; conditions: Canis lupus familiaris; in short: as §9; remark: listed apart in the source
[30] = system: Canis familiaris; assay: as §2; format: functional, organism-based; parameters: dose 6 mg/kg; conditions: Canis lupus familiaris; in short: as §9; remark: listed apart in the source
[31] = system: Canis familiaris; assay: Antiarrhythmic property A-V nodal conduction time(post drug) is compared to lidocaine(2) using dose (3 and 6 mg/kg); No effect; format: functional, organism-based; parameters: dose 6 mg/kg; conditions: Canis lupus familiaris; Heart; in short: as §9
[32] = system: Canis familiaris; assay: as §6; format: functional, organism-based; parameters: dose 6 mg/kg; conditions: Canis lupus familiaris; in short: as §9; remark: listed apart in the source
[33] = system: Canis familiaris; assay: Antiarrhythmic property ventricular effective refractory period(drug free) is compared to lidocaine(2) using doses(3 and 6 mg/kg); No effect; format: functional, organism-based; parameters: dose 6 mg/kg; conditions: Canis lupus familiaris; Heart; in short: as §9
[34] = system: Canis familiaris; assay: as §3; format: functional, organism-based; parameters: dose 6 mg/kg; conditions: Canis lupus familiaris; Heart; in short: as §9; remark: listed apart in the source
[35] = system: Canis familiaris; assay: as §7; format: functional, organism-based; parameters: dose 6 mg/kg; conditions: Canis lupus familiaris; in short: as §9; remark: listed apart in the source
[36] = system: Canis familiaris; assay: as §5; format: functional, Canis lupus familiaris, Heart; in short: as §9; remark: listed apart in the source
[37] = system: Canis familiaris; assay: Antiarrhythmic property Mean blood pressure (drug free) is compared to Lidocaine using doses(3 and 6 mg/kg).; format: functional, Canis lupus familiaris; in short: as §9
[38] = system: Canis familiaris; assay: Antiarrhythmic property Heart rate (post drug) is compared to Lidocaine using doses(3 and 6 mg/kg). system.; format: functional, Canis lupus familiaris; in short: as §9
[39] = system: Canis familiaris; assay: as §8; format: functional, Canis lupus familiaris, His-Purkinje system; in short: as §1; remark: listed apart in the source
[40] = system: Canis familiaris; assay: Antiarrhythmic property Mean blood pressure(post drug) is compared to Lidocaine using doses(3 and 6 mg/kg); format: functional, Canis lupus familiaris; in short: as §9
[41] = system: Canis familiaris; assay: Antiarrhythmic property Heart rate (drug free) is compared to Lidocaine using doses (3 and 6 mg/kg).; format: functional, Canis lupus familiaris; in short: as §9
[42] = system: Canis familiaris; assay: Antiarrhythmic properties are compared to lidocaine(2) using doses(3 and 6 mg/kg) measures His-Purkinje conduction time(drug free); format: functional, Canis lupus familiaris, His-Purkinje system; in short: as §9
[43] = system: Canis familiaris; assay: Antiarrhythmic property Nonsustained ventricular tachycardia is compared to lidocaine(2) using doses(3 and 6 mg/kg); format: functional, Canis lupus familiaris, Heart; in short: as §9

CCN(CC)CC(=O)Nc1c(C)cccc1C [LIDOCAINE]
VERP [1]: 167 ms | HR [2]: inactive | QT interval [3]: inactive | HR [4]: inactive | MBP [5]: 84 mmHg | AH interval [6]: inactive | AH interval [7]: inactive | HV interval [8]: inactive | HV interval [9]: inactive | MBP [10]: 105 mmHg | QT interval [11]: inactive | VERP [12]: 142 ms

CC(C)N1CC2CC(CN(C(=O)c3ccc([N+](=O)[O-])cc3)C2)C1.Cl
VERP [1]: 230 ms | HR [13]: 130 beats min-1 | AH interval [14]: 60 ms | MBP [5]: 75 mmHg | AH interval [15]: 75 ms | QT [16]: 220 ms | QT [17]: 260 ms | MBP [10]: 95 mmHg | NSVT [12]: 6 mg/kg | VERP [12]: 160 ms | HR [18]: 100 beats min-1

O=C(c1ccccc1)N1CC2CC(CN(CC3CC3)C2)C1
AH interval [14]: 65 ms | VERP [19]: 190 ms | HV interval [8]: inactive | HR [20]: 120 beats min-1 | QT interval [21]: inactive | AH interval [22]: 70 ms | QT interval [23]: inactive | MBP [10]: 92 mmHg | MBP [24]: 83 mmHg | VERP [12]: 170 ms | HV interval [25]: inactive | HR [18]: 111 beats min-1

CC(C)N1CC2CC(CN(C(=O)c3ccc(-n4ccnc4)cc3)C2)C1
HV interval [26]: 32 ms | VERP [1]: 187 ms | HR [13]: 148 beats min-1 | AH interval [14]: 57 ms | MBP [5]: 84 mmHg | AH interval [15]: 66 ms | QT [16]: 196 ms | HV interval [27]: 37 ms | QT [17]: 288 ms | MBP [10]: 94 mmHg | VERP [12]: 144 ms | HR [18]: 110 beats min-1

c1ccc(CN2CC3CSCC(C3)C2)cc1 [listing 1 of 2 here]
VERP [28]: inactive | QT [29]: inactive | QT [30]: inactive | AH interval [31]: inactive | QT [32]: inactive | VERP [33]: inactive | AH interval [34]: inactive | QT [35]: inactive

CC(C)N1CC2CN(C(C)C)CC(C1)C21SCCS1
HV interval [26]: 30 ms | VERP [36]: 140 ms | MBP [37]: 61 mmHg | HR [38]: 105 beats min-1 | AH interval [14]: 56 ms | HV interval [39]: 40 ms | AH interval [15]: 75 ms | MBP [40]: 76 mmHg | HR [41]: 154 beats min-1 | QT [16]: 236 ms | VERP [19]: 180 ms | QT [17]: 270 ms

c1ccc(CN2CC3CSCC(C3)C2)cc1 [listing 2 of 2 here]
VERP [36]: 142 ms | MBP [37]: 98 mmHg | HV interval [42]: 30 ms | HR [38]: 162 beats min-1 | HV interval [39]: 40 ms | MBP [40]: 120 mmHg | HR [41]: 162 beats min-1 | NSVT [43]: 3 mg/kg | VERP [43]: 163 ms

Source: ChEMBL document CHEMBL1129356, “Novel 3,7-diheterabicyclo[3.3.1]nonanes that possess predominant class III antiarrhythmic activity in 1-4 day post infarction dog models: X-ray diffraction analysis of 3-[4-(1H-imidazol-1-yl)benzoyl]-7-isopropyl-3,7-diazabicyclo[3.3.1]nona ne dihydroperchlorate” (1996)
